The results in this text go back to the EternaBench riboswitch data.

This data set concerns MS2 coat protein. The data set can be described thus: apparent Kd, MS2 coat protein; higher = weaker binding; RNA-MaP array; FMN 200 µM where present. Summed up: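 Green signal was scaled to red-channel RNA signal and control-cluster median Fmax, and the apparent Kd was taken as the median of filtered per-cluster binding-curve fits. The binding series used SNAP-549-labelled MS2 coat protein from 0.7 or 1.5 nM, doubling to 3 µM, on designs transcribed by stalled E. coli RNA polymerase on Illumina sequencing-chip clusters. Each series ran without and then with constant ligand in 100 mM Tris-HCl pH 7.5, 80 mM KCl, 4 mM MgCl2, BSA, DTT, yeast tRNA and Tween-20.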

[1] abbreviates: designed as: ON switch for flavin mononucleotide, no ligand.
Where [2] appears, read: ligand present: flavin mononucleotide, designed as: ON switch for flavin mononucleotide.
Setting [3] is: designed as: OFF switch for flavin mononucleotide, no ligand.
Where [4] appears, read: ligand present: flavin mononucleotide, designed as: OFF switch for flavin mononucleotide.

As to “CGGCGCUGUCGAGAGGAUAUGCGGUGAUGGACAUGAGGAUCACCCAUGUUAGCGAUAGCAUCACGGUAGAAGGCUCUUACGCCUG”, the “apparent Kd” value reads like this: under setting [1], 378 nM; under setting [2], 174 nM.
For the sequence “UGAAAUCAUGUAGGAUAUGCAUGGCGAAGCUACGCAGAAGGACAUGAGGAUCACCCAUGUUAUAGCUACCCAGUUUGGUGGCAA”, the “apparent Kd” value reads like this: under setting [3], 49.8 nM; under setting [4], 151 nM.
In the case of “GGGCGACAUGAGGAUCACCCAUGUAACCAAAACGAAGGAUAUGGGCCUGAACGUCCAGGACUAGAAGGUCGGAAAC”, the “apparent Kd” value stood at 22 nM under setting [1] and 18 nM under setting [2].
Regarding “AGGAUCCUAUCAAGACAAAUGUACAUGAGGAUCACCCAUGUGCAGGAUAUAGCUAGUUACGGUGGCUAGAAGGGCACACCAAAA”, the “apparent Kd” value under setting [3] amounted to 6.72 nM and the “apparent Kd” value under setting [4] came to 14.3 nM.
The like results for “CCAGUGUAAGGAUAUGACAAUGGUAUCUUCGGAUACCAUUGUCAGAAGGUACAUGAGGAUCACCCAUGUAACAC” were, in that order, 16.6 nM and 26.5 nM.
On the same counts, the results for “CACGGUGAUGUAGGAUAUACGCUGGAAUACAGCGUAGAAGGACAUGAGGAUCACCCAUGUAGAGUGUCUCCAAAUAACACCGUG” are 43 nM and 293 nM.
The like results for “CAGUGCAAUGUAGGAUAUGCUCAGGAAUACUGAGCAGAAGGACAUGAGGAUCACCCAUGUAAAAUGAAAGAUAAUAAAGCACUG” were, in that order, 16.1 nM and 51 nM.
With “AACGACUUAGGAUAUACAUGAGGAUCACCCAUGUUCAAAUCGUGGGUCAGGUGAGAAGGUAGAAGGAAGUCACU”, the “apparent Kd” value under setting [3] worked out at 33.6 nM and the “apparent Kd” value under setting [4] was found to be 93.7 nM.
With “AUAUAAUAUCAGGAUAUGACUAGCCUCGGCUAGUCAGAAGGGAUGACAUGAGGAUCACCCAUGUGAUCAUAUAU”, the “apparent Kd” value by setting is: under setting [3], 32.8 nM; under setting [4], 156 nM.
Regarding “CGGGCAUAUCGAGGAUAUAAGUCUAGGACAUGAGGAUCACCCAUGUAUGUCUUAGAAGGCGAUAUGCCCAGCCUGUUACAGGCA”, the “apparent Kd” value under setting [1] is 30 nM and the “apparent Kd” value under setting [2] stood at 6.01 nM.
With “AGUCGGAGCAGAGGAUAUUACAUGAGGAUCACCCAUGUGGAAGAACCAAGCUGGAAACAGCAAUGUAAGAAGGCUGCUCCGACA”, the “apparent Kd” value reads like this: under setting [3], 918 nM; under setting [4], 430 nM.
The like results for “AACGCAUGUGGAGGAUAUGCAGUUAACAUAAGCGCAGAAGGCCACAUGAGGAUCACCCAUGUCCGGCAUUAGCCGAUGUUGAUC” were, in that order, 509 nM and 114 nM.
As to “GCGUAACAUGAGGAUCACCCAUGUACUCGAGAAUUCGAGUGUAGAAGGGUGACCGGUCGUUUGGCACAGGAUAUACACGCUGUG”, the “apparent Kd” value reads like this: under setting [1], 31.5 nM; under setting [2], 12 nM.
“AUAAGCUCGUCAGGAUAUACAACACUGUGUAAGCAGUGUGGUAUGAUCACAUGAGGAUCACCCAUGUAGAAGGGACGAGCUUAU”: the “apparent Kd” value runs as follows: under setting [3], 6.33 nM; under setting [4], 43.4 nM.
As to “CGUUGAUUUAUUGGAUGAUAUGAUGAGGAUAUCAAUAUUUGUUACAUGAGGAUCACCCAUGUUAAUGAGAAGGCAUAAUUAACG”, the “apparent Kd” value runs as follows: under setting [1], 8.49 nM; under setting [2], 7.96 nM.
On to “UUAAAUCAUGUAGGAUAUGCAUGGCGAAGCUACGCAGAAGGACAUGAGGAUCACCCAUGUUAUAGCUACCAAGUAAGGUGGCAA”, for which the “apparent Kd” value is 77.9 nM under setting [3] and 236 nM under setting [4].
For the sequence “AUAUAUACAAAGUUACAUGAGGAUCACCCAUGUUUAUUGGGAAGAAGGGUAACAUUAUUAGAUGUAUAGGAUAUUUCACGAUUG”, the “apparent Kd” value by setting is: under setting [1], 513 nM; under setting [2], 320 nM.
“UCCUGGCGAGGAUAUACAAAGAUUUUUUCGUUUUGUUACGAACAUGAGGAUCACCCAUGUAGAAGGUGCUGCUG”: the “apparent Kd” value is, setting by setting: under setting [3], 204 nM; under setting [4], 193 nM.
For the sequence “UUGCUCGUGUGAGGAUAUGCCGCCGUUUCGGCUGCAGAAGGUACUUUAAUACAUGAGGAUCACCCAUGUCUCUGUUGUUUCGUG”, the “apparent Kd” value under setting [1] was 26.5 nM and the “apparent Kd” value under setting [2] is 26.9 nM.
For “GCAUGCAAGUAGAAGGUCGGAUAUUUUGAUACCGAAGGAUAUGCAGAAUCAUAUCCACAUGAUAACAUGAGGAUCACCCAUGUA”, the “apparent Kd” value under setting [3] stood at 15.3 nM and the “apparent Kd” value under setting [4] worked out at 12.7 nM.
On the same counts, the results for “GCAAGGCAUGUAGGAUAUCGAGCUCAAAGAGCUCGAGAAGGACAUGAGGAUCACCCAUGUGCUCACAGACAGUGAGCGCCUUGC” are 18.4 nM and 44.4 nM.
Consider “AACGAGCAGUAGAAGGCGUGUCUACGGACAUGAGGAUCACCCAUGUUGUGACUCCGAAAGGAGCGCGAGGAUAUACUGCUCAAA”, for which the “apparent Kd” value was 10.3 nM under setting [1] and 6.57 nM under setting [2].
Turning to “AAUAUGAGCUGGUAUAUAAACCUCACAUGAGGAUCACCCAUGUAGGAUAUCAGCACGAUAAGUGCUGAGAAGGACAUCCAGCUC”, the “apparent Kd” value was 15.4 nM under setting [3] and 17.8 nM under setting [4].
On the same counts, the results for “AAAUAGCGAGGAUAUACAUGAGGAUCACCCAUGUGGACUGAUGUAGCAUGUUUCAGUGGUAGAAGGUGCUCAAA” are 112 nM and 100 nM.
As for “UUAUUAUGUGUAGGAUAUGCAUAUUAUCAUUAUGCAGAAGGACAUGAGGAUCACCCAUGUAUAUUAUUAUUAUAUAUUAUAUAU”, the “apparent Kd” value by setting is: under setting [3], 15.5 nM; under setting [4], 12.6 nM.
The like results for “AAGUCGAGCGUGAGGAUAUCGUCCGGACGACCGAACGAGAAGGCACAUGAGGAUCACCCAUGUGAUUCAGCUCA” were, in that order, 19 nM and 70.5 nM.
The like results for “UCCUUAGCGGUCAGGAUAUACACCCGUUACUCCUUGUAGAAGGGACAUGAGGAUCACCCAUGUACAGUACAUCU” were, in that order, 22.9 nM and 21 nM.
As to “GUUAGACAUGAGGAUCACCCAUGUGAGGAUAUGAUGCGAUCGUGAUGAAAUGAUCGCAUCAGAAGGCACAUAUG”, the “apparent Kd” value worked out at 153 nM under setting [3] and 423 nM under setting [4].
Take “AGCCAAGCAGGAUAUGCACGUAAUAACAUGAGGAUCACCCAUGUGACCGAUUUAUGUUCUGCAGAAGGGCUUGGAA”: the “apparent Kd” value under setting [3] was found to be 60.3 nM and the “apparent Kd” value under setting [4] is 63.5 nM.
For “ACGUUUAAUACAGGAUAUGUUAAUAUACAAUAGAUUGGAUAUUACUUAAUUACAGAAGGGUAGAACAUGAGGAUCACCCAUGUA”, the “apparent Kd” value by setting is: under setting [1], 329 nM; under setting [2], 239 nM.
In the case of “GGAUCGAAUGUGAGGAUAUGCAGGUCCUUGGAUCUGCAGAAGGCACAUGAGGAUCACCCAUGUGACCAAGAUCC”, the “apparent Kd” value under setting [3] came out at 50 nM and the “apparent Kd” value under setting [4] came to 548 nM.
Turning to “CAAUAAGACACAGGAUAUCCAGACAGGGAAGAUGGAGAAGGGUGAUCAGAAAAGACAUGAGGAUCACCCAUGUCUCGUGCGAUG”, the “apparent Kd” value runs as follows: under setting [1], 631 nM; under setting [2], 282 nM.
The like results for “AAGAUACUUACAGGAUAUAGGGCAUAGGGUGCCCUAGAAGGGUGAACAUGAGGAUCACCCAUGUAUGUAUCAGAUUAGAAGGCA” were, in that order, 53.3 nM and 41.8 nM.
Regarding “AUAUUUGUUUAGAAGGACAUGAGGAUCACCCAUGUCGCUGGGCGCGGGAAACCGUGCGCGGCCAUGUAGGAUAUAGGGAGAUAU”, the “apparent Kd” value runs as follows: under setting [3], 38.7 nM; under setting [4], 24.3 nM.
On the same counts, the results for “GGAUAGGACAGAGGAUAUACGUGCUAGAGAUACUAGCAAAAUUUCCUCACAUGAGGAUCACCCAUGUAGAAGGCUGUACUAUCG” are 15.2 nM and 202 nM.
The like results for “GGAUGACAAAGUCAUCCCUGACGGACAUGAGGAUCACCCAUGUAGGAUAUGCUACUCAAAGAGUAGCAGAAGGACAUGUGUCUU” were, in that order, 35.5 nM and 206 nM.
Turning to “GGAUAGAUGAAGGGCGAACGCGCACAUGAGGAUCACCCAUGUAGAAGGCGGUCCGCAACGCGGAUCGAGGAUAUAUAGUAUACG”, the “apparent Kd” value is 18.4 nM under setting [3] and 16.8 nM under setting [4].
The like results for “GUCCCGUCUAGCUUCAGCACAUGAGGAUCACCCAUGUCCUAGAGAAGGGCCUAGAGUUAUCAAAGGCAGGAUAUCUGCACAUGG” were, in that order, 30.8 nM and 47.7 nM.
The like results for “CUCUUGGCAGGAUAUGCUUUUUUAGACAUGAGGAUCACCCAUGUGAUGAAUAUUGGGUUCGCAGAAGGGCCUGAAU” were, in that order, 54.1 nM and 48.3 nM.
On the same counts, the results for “GCUCACCGUCAGAAGGUACUUAAAAGUUGUGAGUAAGGAUAUGACAUGAGGAUCACCCAUGUAAACGUGGACUUUCACAUACAU” are 13.5 nM and 59.1 nM.
As for “UUAAAUUAGUAGAAGGACGGUGAGUAAGAAGUCGUAGGAUAUACAUAAGACAUGAGGAUCACCCAUGUAAGUUUGUUGGGUAUG”, the “apparent Kd” value under setting [3] was found to be 44.1 nM and the “apparent Kd” value under setting [4] worked out at 38.4 nM.
The like results for “AAUGGCGUGAUAACGCUAAUUAAAACAUGAGGAUCACCCAUGUAGGAUAUCCUACCGAAAUGGUAGGAGAAGGACAAGCAAUGA” were, in that order, 33.4 nM and 27.7 nM.
The like results for “AAUGUUUGAUUCCACUUAUACAUGAGGAUCACCCAUGUUAUCGAGGAUAUGCAUUAGAGUGUUUAGCAGAAGGCGAUGUAAUUU” were, in that order, 6.74 nM and 17.5 nM.
Turning to “CAUUCCCGUCGAGGAUAUAUUAUAUGACAACAAACACAUACAUGAGGAUCACCCAUGUCCCAUGUAUAGAAGGCGACCUGCGUC”, the “apparent Kd” value is, setting by setting: under setting [1], 46.6 nM; under setting [2], 99.3 nM.
In the case of “AGUAGAUCAGGAUAUACGUGAAAGGUCAAAGUGUCCCUACUACAUGAGGAUCACCCAUGUAGAAGGGAUCUACA”, the “apparent Kd” value runs as follows: under setting [3], 13.4 nM; under setting [4], 14.6 nM.
As to “UAUCUGUGAGGAUAUCCGGGCCCGGGCGAAAGCCCGGGCCCGGAGAAGGCACAUGAGGAUCACCCAUGUGACCU”, the “apparent Kd” value worked out at 14.8 nM under setting [3] and 19.1 nM under setting [4].
The like results for “UUCCUACAUGAGGAUCACCCAUGUCAGGAUAUCUCCUCACUGCGCUUGCGCAGUGAAUAGAGAAGGGACAGGCU” were, in that order, 14.9 nM and 19.3 nM.
On the same counts, the results for “CUGGGCGGAGGAUAUACAGGUUGGGCAUAAGUUCGGCUGGGACAUGAGGAUCACCCAUGUAGAAGGUUGUUUAG” are 25.3 nM and 23.1 nM.

One may read the apparent Kd as a dissociation constant that holds for the conditions of the assay.
